Data set [1] concerns relapsed and/or refractory MM. Conditions: ref Richardson et al, cited from earlier work.
Data set [2] concerns patients with relapsed/refractory MM. The data set can be described thus: Phase I dose escalation. In kind it is in vivo, human. The following applies: days 1, 4, 8, 11 every 3 weeks, up to KW-2478 175 mg m^−2 plus BTZ 1.3 mg m^−2. Summed up:
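DLT window was cycle 1, graded by CTCAE v4.0. DLT was related non-haematologic grade ≥3 toxicity (controllable GI events excepted) or grade 4 haematologic toxicity (neutropenia ≤5 days excepted).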

The test system is the same in data set [3]. The data set can be described thus: Safety: treatment-related adverse events. The class given is in vivo, human. Summed up: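 Safety population was all patients receiving ≥1 dose. AEs were graded by CTCAE v4.0; treatment-related meant possibly, probably or definitely drug-related per investigator. Vital signs, vision, peripheral neuropathy, haematology and chemistry were checked at screening, on days 1, 4, 8, 11 and 16–18 of each cycle, at end of treatment and at 30-day follow-up. Phase I screening included slit-lamp retinal examination.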

The test system of data set [4] is relapsed/refractory multiple myeloma. The class given is in vivo, human. Conditions: comparison with historical single-agent BTZ. An outline of the steps: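 Response graded by IMWG criteria, with minimal response added per ASH-FDA panel. Assessed in evaluable phase II patients plus phase I patients at RP2D (KW-2478 175 mg m−2 i.v. over 1 h, 30 min after BTZ 1.3 mg m−2 bolus, days 1, 4, 8, 11 of 21-day cycles). Duration of response ran from first CR/PR/MR to PD or death. PFS ran from treatment day 1 to PD or death. Both by Kaplan–Meier.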

Data set [5] in a line: Plasma pharmacokinetics of KW-2478 in phase I, cycle 1. The class given is in vivo, human.
Data set [6] relates to patients with advanced, relapsed/refractory B-cell malignancies (predominantly with MM). Conditions: ref Yong et al, 2016, cited from earlier work.
In the next data set the test system is MM models. The following applies: cited from earlier work.
Setting [7] is: large-scale phase III trials, 2005, Orlowski et al, 2007.

“Also recorded” adds a separate entry of the source.

This is an account of results in PMC5672925 (British Journal of Cancer, 2017).

Consider `CC(C)C[C@H](NC(=O)[C@H](Cc1ccccc1)NC(=O)c1cnccn1)B(O)O` [BTZ, bortezomib], for which the “ORR, BTZ alone (reference)” value in data set [1] (SUMMIT trial, 2006) was 35%. Also, in data set [1] (setting [7]), the “Median PFS, single-agent BTZ” value is reported as roughly 6 months and the “ORR, single-agent BTZ” value is listed as roughly 40%.

Consider `CCc1c(O)cc(O)c(C(=O)c2ccc(OCCN3CCOCC3)c(OC)c2)c1CC(=O)N(CCOC)CCOC` [KW-2478], for which the “Maximum tolerated dose (MTD)” value in data set [2] is recorded as “not reached”. Moreover, the Ocular safety result in data set [3] (in combination with BTZ) is “did not raise any ocular safety concerns”. Also, the “Effect on toxicity of BTZ in the combination regimen” value in data set [3] (in vivo) is recorded as “did not enhance the toxicity of BTZ”. The “Contribution of KW-2478 to the efficacy of BTZ alone” value in data set [4] is “insufficient evidence that KW-2478 added to the efficacy of BTZ alone”. Besides, the “Mean CL, range” value in data set [5] (130 mg m^−2 dose) lay in the range of 25.9 to 33.3 L/h; in data set [5] (175 mg m^−2 dose), 32.2 to 62.0 L/h. The “Effect of increase in BTZ dose on KW-2478 pharmacokinetics” value in data set [5] (co-administered BTZ 1 vs 1.3 mg m^−2) is reported as “did not affect”. In data set [5] (day 11 vs day 1, cycle 1), the Accumulation result is “Accumulation did not occur”. In data set [6], the Single-agent clinical activity result was “modest single-agent activity; also recorded: preliminary signs of clinical activity were seen”. In addition, the Tolerability result in data set [6] (single agent) is “well tolerated”. Also, the Antitumour activity result with MM models (KW-2478 alone, ref Nakashima et al, 2010) was “exhibits antitumour activity”. Further, in the data set on MM models (ref Juliger et al, 2008), the “Antitumour activity in MM cells in the presence of bone marrow stromal cells” value is listed as “retained”.
